Source: ChEMBL document CHEMBL4842338, “System-oriented optimization of multi-target 2,6-diaminopurine derivatives: Easily accessible broad-spectrum antivirals active against flaviviruses, influenza virus and SARS-CoV-2” (Eur J Med Chem, 2021)
The source made the active and inactive calls. No cut-off for these calls is given here.

What was measured:
[1] = Selectivity index, ratio of CC50 for MDCK cells to IC50 for Influenza A Puerto Rico/8/34/H1N1 infected in MDCK cells; type: toxicity, cell-based; details: dog, read-out: Selectivity Index
Outline: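 MDCK or A549 cells (2.5 × 10⁵/well) infected with A/Puerto Rico/8/34 H1N1 for 1 h at 37 °C, then washed. Compound (0.5–20 μM) added in 2% FBS medium for 24 h, with DMSO final ≤0.2%. Virus in supernatants read by hemagglutination. CC₅₀ by MTT (2 × 10⁴ cells/well, same concentrations, 24 h, absorbance 570 nm). SI = CC₅₀/IC₅₀.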

[2] = test system: Huh-7; assay: Effect on formation of DENV replication complex in human Huh-7 cells assessed as reduction in expression of NS5 at 50 uM measured after 8 to 24 hrs by DAPI staining based confocal microscopy analysis; type: functional, cell-based; details: time 8-24 hrs
Outline: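 Huh-7 cells (1 × 10⁴) on coverslips infected with DENV-2 (MOI 0.05), treated (100 or 50 μM as listed), fixed in 4% paraformaldehyde at 8, 12, 16, 24 h; anti-NS3/anti-NS5 with Alexa 488/568 secondaries, DAPI; confocal, 5 random fields at 40×; % positive cells; 2-way ANOVA with Dunnett.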

[3] = test system: West Nile virus; assay: Antiviral activity against West Nile virus lineage 1 (Italy/2009) infected in pre-seeded Huh-7 cells assessed as inhibition of viral replication incubated for 48 hrs by immunodetection based plaque reduction assay; type: functional, organism-based; details: Huh-7, 48 h
[4] = test system: Caco-2; assay: Cytotoxicity against human Caco2 cells infected with SARS-COV-2 assessed as reduction in cell viability by celltiter-glo luminescent cell viability assay; type: cell-based
Outline: (§1)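 Compound-exposed cells assessed by CellTiter-Glo luminescence versus DMSO control; CC50 from dose-response.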

[5] = test system: Influenza A virus; assay: Antiviral activity against Influenza A Puerto Rico/8/34/H1N1 infected in human A549 cells assessed as reduction in viral protein expression at 20 uM pretreated for 2 hrs followed by staining with anti-Flu antibody observed at 24 hrs post infection by In-cell western assay; type: functional, organism-based; details: A/Puerto Rico/8/1934(H1N1)
[6] = Cytotoxicity against human Huh-7 cells assessed as reduction in cell viability by Celltiter-Glo luminescent cell viability assay; type: cell-based; details: Huh-7 cells; outline: as §1
[7] = test system: Influenza A virus; assay: Antiviral activity against Influenza A/California/04/2009H1N1 infected in human A549 cells assessed as reduction in viral protein expression at 20 uM treated for 24 hr post viral adsorption followed by staining with anti-Flu antibody observed at 24 hrs post infection by In-cell western assay; type: functional, organism-based
[8] = Selectivity index, ratio of CC50 for human Huh-7 cells to IC50 for Dengue virus serotype 2 New Guinea C infected in pre-seeded Huh-7 cells assessed as inhibition of viral replication incubated for 72 hrs by immunodetection based plaque reduction assay; type: toxicity, cell-based; details: read-out: Selectivity Index
[9] = Selectivity index, ratio of CC50 for human Huh-7 cells to IC50 for West Nile virus lineage 1 (Italy/2009) infected in pre-seeded Huh-7 cells assessed as inhibition of viral replication incubated for 48 hrs by immunodetection based plaque reduction assay; type: toxicity, cell-based; details: read-out: Selectivity Index
[10] = Selectivity index, ratio of CC50 for human Huh-7 cells to IC50 for Zika virus H/PF/2013 infected in pre-seeded Huh-7 cells assessed as inhibition of viral replication incubated for 72 hrs by immunodetection based secondary yield reduction assay; type: toxicity, cell-based; details: read-out: Selectivity Index
[11] = test system: Influenza A virus; assay: (§2) Antiviral activity against Influenza A virus (A/parrot/Ulster/73(H7N1)) infected in human A549 cells assessed as reduction in viral protein expression at 20 uM treated for 24 hrs post viral adsorption followed by staining with anti-Flu antibody observed at 24 hrs post infection by In-cell western assay; type: functional, organism-based
[12] = test system: Influenza A virus; assay: Antiviral activity against Influenza A Puerto Rico/8/34/H1N1 infected in human A549 cells assessed as inhibition of hemagglutinin expression at 20 uM treated for 1 hr during viral absorption followed by infection of fresh cell monolayer of A549 cells with supernatant for 24 hrs by In-cell western assay; type: functional; details: A/Puerto Rico/8/1934(H1N1)
Outline: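 A549 cells infected with PR8 H1N1 and given 20 μM compound: 2 h before infection (PRE), 1 h during adsorption (DUR), or 24 h after adsorption (POST); supernatants used to infect fresh monolayers for 24 h; anti-HA in-cell western; RFU as % of untreated infected; 3 replicates from two experiments.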

[13] = test system: dengue virus type 2; assay: Antiviral activity against Dengue virus serotype 2 New Guinea C infected in pre-seeded Huh-7 cells assessed as inhibition of viral replication incubated for 72 hrs by immunodetection based secondary yield reduction assay; type: functional, organism-based; details: Dengue virus, New Guinea C, Huh-7, 72 h; read-out: IC50
[14] = test system: SARS-CoV-2; assay: Antiviral activity against SARS-COV 2 infected in human Caco-2 cells assessed as inhibition of viral replication at MOI of 0.01 and incubated after 2 hrs post infection for 48 hrs by immunodetection assay; type: functional, organism-based; details: Severe acute respiratory syndrome coronavirus 2, Caco-2
[15] = Inhibition of full length ZIKV NS5-MTase domain using 7MeGpppAC4 as a substrate incubated for 30 mins by filter binding assay; design: species or system Zika virus
[16] = test system: Influenza A virus; assay: Antiviral activity against Influenza A virus (A/California/04/2009(H1N1)) infected in human A549 cells assessed as reduction in viral protein expression at 20 uM treated for 2 to 6 hrs post infection and measured following infection of MDCK cells with supernatant for 24 hrs by time-of-addition assay; type: functional, organism-based; details: time 2-6 hrs
[17] = Selectivity index, ratio of CC50 for human Caco-2 cells infected with SARS-COV-2 to IC50 of SARS-COV 2 infected in human Caco-2 cells; type: toxicity, cell-based; details: read-out: Selectivity Index
[18] = Cytotoxicity against African green monkey Vero E6 cells infected with SARS-COV-2 by celltiter-glo luminescent cell viability assay; type: cell-based, Vero C1008; details: chlorocebus sabaeus, Vero E6 cells infected with SARS-COV-2; outline: as §1
[19] = Selectivity index, ratio of CC50 for human Huh-7 cells to IC50 for Zika virus H/PF/2013 infected in pre-seeded Huh-7 cells assessed as inhibition of viral replication incubated for 72 hrs by immunodetection based direct yield reduction assay; type: toxicity, cell-based; details: read-out: Selectivity Index
Outline: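 Direct yield reduction in Huh7 cells (7000/well), infected with 50 TCID₅₀ of DENV or ZIKV, or 25 TCID₅₀ of WNV. Adsorption 1 h at 37 °C, then virus removed and serial compound dilutions added. Incubated 72 h (DENV, ZIKV) or 48 h (WNV). Viral antigen immunodetected on the monolayer. IC₅₀ by non-linear regression, mean of three experiments. SI = CC₅₀ (Huh7, CellTiter-Glo luminescence)/IC₅₀.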

[20] = test system: Influenza A virus; assay: as §2, with “for 24 hrs, pdp viral adsorption” for “for 24 hrs post viral adsorption”; type: functional, organism-based
[21] = test system: Influenza A virus; assay: Antiviral activity against Influenza A Puerto Rico/8/34/H1N1 infected in human A549 cells assessed as inhibition of viral replication after 24 hrs by hemagglutination assay; type: functional, organism-based; details: A/Puerto Rico/8/1934(H1N1), A549, 24 h
[22] = test system: Influenza A virus; assay: Antiviral activity against Influenza A Puerto Rico/8/34/H1N1 infected in human A549 cells assessed as inhibition of hemagglutinin expression at 20 uM treated 2 to 6 hrs post infection for 24 hrs followed by infection in fresh monolayer of MDCK cells with supernatant for 24 hrs by time-of-addition assay; type: functional, organism-based; details: A/Puerto Rico/8/1934(H1N1), time 2-6 hrs
[23] = test system: dengue virus type 2; assay: Antiviral activity against Dengue virus serotype 2 New Guinea C infected in pre-seeded Huh-7 cells assessed as inhibition of viral replication incubated for 72 hrs by immunodetection based plaque reduction assay; type: functional, organism-based; details: Huh-7, 72 h

## FC(F)(F)c1cccc(Nc2nc(NCCOc3ccccc3)nc3[nH]cnc23)c1
[1]
  selectivity ratio: 14.5
[2]
  Activity: Active
[3]
  IC50: 3.9 µM
[4]
  CC50: 81.3 µM
[5]
  Activity: Active
[6]
  CC50: 200 µM
[7]
  Activity: Active
[8]
  selectivity ratio at 72 h: 222
[9]
  selectivity ratio at 48 h: 51
[10]
  selectivity ratio at 72 h: 182
[11]
  Activity: Active
[12]
  inhibition at 20 µM: 50%
[13]
  IC50: 2.6 µM
[14]
  IC50: 5.9 µM
[15]
  IC50: Not Active
[16]
  Activity: Active
[17]
  selectivity ratio: 14
[18]
  CC50: 200 µM
[19]
  selectivity ratio at 72 h: 250
[20]
  Activity: Active
[21]
  IC50: 9.9 µM
[22]
  Activity: inactive
[23]
  IC50: 0.9 µM
